# Source: the EternaBench riboswitch data
# Tested on: MS2 coat protein
# Experiment: apparent Kd, MS2 coat protein; higher = weaker binding; RNA-MaP array
# Procedure, shortened: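 RNA designs were transcribed from sequenced DNA templates on an Illumina sequencing chip and then incubated at room temperature with fluorescently labeled MS2 coat protein at 1.5 nM to 3 μM, with or without input ligand, in Tris-HCl pH 7.5 buffer containing KCl, MgCl2, BSA, DTT, tRNA and Tween20. Incubation lasted 0.8–1.5 h at the lowest protein concentrations and 10–20 min at the highest. Apparent Kd is the median of binding-curve fits made for each cluster. Designs measured on fewer than 10 clusters were excluded.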
# [1] = designed as: OFF switch for flavin mononucleotide, no ligand
# [2] = ligand present: flavin mononucleotide, designed as: OFF switch for flavin mononucleotide
# [3] = designed as: ON switch for flavin mononucleotide, no ligand
# [4] = ligand present: flavin mononucleotide, designed as: ON switch for flavin mononucleotide
# [5] = designed as: OFF switch for tryptophan, no ligand
# [6] = ligand present: tryptophan, designed as: OFF switch for tryptophan
Sequence,apparent Kd [1] [nM],apparent Kd [2] [nM],other results
AAAACUUCUAAGAAGGUGAUUUGGGCAUAUCGUCGUUUUACAUGAGGAUCACCCAUGUUUAACGUCAAGGAUAUUAGGGAUUCC,6.11,5.9,
AAAAUACAUGAGGAUCACCCAUGUCGCAAAUGCAUAGGAUAUGAUGAUGCUAAACACGCAUCAGAAGGAUGUAGAA,,,apparent Kd [3]: 10.9 nM; apparent Kd [4]: 9.52 nM
AAACGGUAAGGAUAUCCACCAGGAUUGGAGCCACCUAAUUCGGAGAAGGUACAUGAGGAUCACCCAUGUCGGGU,146,124,
AAAUUAACGAAGAAGGCCUGACGACAUGACUACAUGAGGAUCACCCAUGUUGCAGCACAAUAUAAGGAGGAUAUUCGACAAGCU,,,apparent Kd [3]: 10.2 nM; apparent Kd [4]: 6.86 nM
AACAUACAUGAGGAUCACCCAUGUCAAGAGAUGAAAGGAUAUAACUCUAUCAGGGUAAAGUAAGAAGGUUCGACUA,,,apparent Kd [3]: 23.5 nM; apparent Kd [4]: 20.1 nM
AACUGAAGCACCUUAUGCGGCGGCAAAACCCGAGGACCGGUACGGCCGCCACUCGAGUCGCAACAUGAGGAUCACCCAUGUGUAU,,,apparent Kd [5]: 51.3 nM; apparent Kd [6]: 117 nM
AAGGGCGACGGACAGGAUAUAGUUAUUGUUACAUGAGGAUCACCCAUGUCUCCAGGUCUUUGACGCUAGAAGGGUCCCUCCUCGAC,,,apparent Kd [3]: 61.2 nM; apparent Kd [4]: 26.5 nM
AAGUACUUUGAGAAGGACCUCUCGAACAUGAGGAUCACCCAUGUCACGGAGUACCCGAUCGGCUGGUAGGAUAUCAUGGUACCG,,,apparent Kd [3]: 9.89 nM; apparent Kd [4]: 8.15 nM
AAUAAGUUAGGAUAUUCAGGAGCAGCGCAAUGGUACGAGUCGAAGAAGGAACAUGAGGAUCACCCAUGUGAACC,11.2,11.5,
AAUACAGCUACGGCCGCCACUUUAACUUGGUAUGGGUCCUUCACAAACAUGAGGAUCACCCAUGUAAGGACCGGGUAGCCUUGUU,,,apparent Kd [5]: 21.1 nM; apparent Kd [6]: 35 nM
AAUAUAGCAGGAUAUACAGAACACCAAUAGACUUCGUUUAGACAUGAGGAUCACCCAUGUAGAAGGGCUCAGAC,9.85,9.18,
AAUUGAAACAGAGGUAUAUACGGACAUUACCGAGGACCGGUACGGCCGCCACUCGACCUAAAACAUGAGGAUCACCCAUGUAGCA,,,apparent Kd [5]: 13.1 nM; apparent Kd [6]: 13.6 nM
AAUUGUCGAGCAGGAUAUAGCUGACAGGAUAUUCAACUAACGACAUGAGGAUCACCCAUGUGUGGCUAGAAGGGCUUCAAGGCA,,,apparent Kd [3]: 15.2 nM; apparent Kd [4]: 11.5 nM
ACAACGUAACGAGGAUAUAAUCUAAAAGUUCGGUGACGUAGACAUGAGGAUCACCCAUGUUAGUAUUAGAAGGCGUUCGGCGGG,14.4,41.9,
ACAGACAAGUAGAAGGCAAUGAGGAGUGAAAAUUGAGGAUAUACCAGCAUGAGUGCCUACAUGAGGAUCACCCAUGUGUAGAUU,388,395,
ACAUACAUGAGGAUCACCCAUGUGGGAUCUUCCUCUAAAACUAAGGAUAUGUCAGUUGGUUAACUACAGAAGGUAGGUCGGAAC,313,306,
ACAUAGUAAGGAUAUCUCCUGUUCGAGAAAGAGAGGCAUAAAGAGAAGGUACAUGAGGAUCACCCAUGUGACGA,7.51,7.26,
ACAUGAGGAUCACCCAUGUUAUAGGGCAGGGAACGGAGCAUCUAGGAUAUUGUACACCGGCUACACAAGAAGGAGACCGAAGCU,15.7,12.3,
ACCCGCUCCUGAGGAUAUCCGGCAUGACAUGAGGAUCACCCAUGUGGGCUCGUGGAGGGAGUGCAGGAGAAGGCAGUAGGCGCU,35.7,82.6,
ACGAUGAUAGAAGGAUAUAGGCCGAACAUGAGGGACAUGAGGAUCACCCAUGUGACAGUCGGACCCUAGAAGGUCUCGAUACUC,21.2,15.1,
ACUCAGUCAGGAUAUAGAGCCGCACGAGAUCGUGACUCGAUCUAGAAGGGACAUGAGGAUCACCCAUGUUAAGA,12.7,20.8,
ACUCAGUGAGGAUAUAUAGACGAGGAAAAGUGGAAACUUGAAUAGAAGGCACAUGAGGAUCACCCAUGUCGACG,8.5,10.8,
ACUGAUUAUGUGAGGAUAUCGCUUUCAGGCAGAAACGAGAAGGCACAUGAGGAUCACCCAUGUUACGUCCACUG,6.64,9.56,
ACUGUACUGGGAGGAUAUGGAGAGUUACCGUAAAUAAUCUACUAGACAUGAGGAUCACCCAUGUUCCAGAAGGCCCCAUGGACC,,,apparent Kd [3]: 14.9 nM; apparent Kd [4]: 10.4 nM
AGACACAUGAGGAUCACCCAUGUACACGAGCGAGGACCGGUACGGCCGCCACUCGUCCAAGCAACUAAUGAGACUCGUAAGAUGG,,,"apparent Kd (designed as: ON switch for tryptophan, no ligand): 24.6 nM; apparent Kd (ligand present: tryptophan, designed as: ON switch for tryptophan): 29.3 nM"
